Measurements taken from article PMC3536955 (Osteoporosis International, 2012).

Tests used:
Assay type in all cases: in vivo, postmenopausal Japanese women
[1] = Safety: adverse events after injection
How it was run: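 Adverse events were recorded after a single s.c. injection of drug or identical-looking placebo in a randomised, double-blind study of postmenopausal women aged 60–79 y, with 10 per group. Events and abnormal laboratory changes were coded by MedDRA/J version 9.0 by system organ class and preferred term, and classified as adverse drug reactions where applicable. Follow-up lasted until day 15.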

[2] = Pharmacokinetics: plasma teriparatide acetate concentration
How it was run: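 Plasma was sampled before and at 15, 30, 45, 60, 90, 120, 180, 240, 360 and 720 min after one s.c. injection at 0800 h in postmenopausal women. Drug was assayed with a rat PTH IRMA kit (range 10 to 1,000 pg/mL). Cmax, AUClast, AUCinf, Tmax and T1/2 were derived for active-dose recipients only. Concentrations are given as mean ± SD.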

[3] = tested on: urinary cross-linked C-telopeptide of type I collagen (CTX); test: Bone resorption marker urinary CTX; details: n = 10
How it was run: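 Urine was collected at baseline (0800 h), at 120, 240, 360 and 720 min after a single s.c. injection, and on mornings of days 2, 4, 6, 8, 11, 13 and 15. Subjects were postmenopausal women aged 60–79 y in a randomised, double-blind, placebo-controlled design. CTX was measured by ELISA (inter-assay CV 2.4–9.0 %), with each participant's samples in one batch. Median and distribution were summarised.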

intact PTH = test: Serum intact PTH; details: n = 10
How it was run: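 Intact PTH in serum was measured by electrochemiluminescence immunoassay. Postmenopausal women aged 60–79 y were randomised double-blind to placebo or a single s.c. dose, given at 0800 h straight after baseline sampling. Blood was drawn at 15, 30, 45, 60, 90, 120, 180, 240, 360 and 720 min, then mornings of days 2, 4, 6, 8, 11, 13 and 15. Baseline median and follow-up distribution were reported.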

[4] = 4 to 15 days, 28.2 μg single s.c.
[5] = 4 to 15 days, 56.5 μg single s.c.

CC[C@H](C)[C@H](NC(=O)[C@H](CCC(=O)O)NC(=O)[C@H](CO)NC(=O)[C@@H](NC(=O)[C@@H](N)CO)C(C)C)C(=O)N[C@@H](CCC(N)=O)C(=O)N[C@@H](CC(C)C)C(=O)N[C@@H](CCSC)C(=O)N[C@@H](Cc1cnc[nH]1)C(=O)N[C@@H](CC(N)=O)C(=O)N[C@@H](CC(C)C)C(=O)NCC(=O)N[C@@H](CCCCN)C(=O)N[C@@H](Cc1cnc[nH]1)C(=O)N[C@@H](CC(C)C)C(=O)N[C@@H](CC(N)=O)C(=O)N[C@@H](CO)C(=O)N[C@@H](CCSC)C(=O)N[C@@H](CCC(=O)O)C(=O)N[C@@H](CCCN=C(N)N)C(=O)N[C@H](C(=O)N[C@@H](CCC(=O)O)C(=O)N[C@@H](Cc1c[nH]c2ccccc12)C(=O)N[C@@H](CC(C)C)C(=O)N[C@@H](CCCN=C(N)N)C(=O)N[C@@H](CCCCN)C(=O)N[C@@H](CCCCN)C(=O)N[C@@H](CC(C)C)C(=O)N[C@@H](CCC(N)=O)C(=O)N[C@@H](CC(=O)O)C(=O)N[C@H](C(=O)N[C@@H](Cc1cnc[nH]1)C(=O)N[C@@H](CC(N)=O)C(=O)N[C@@H](Cc1ccccc1)C(=O)O)C(C)C)C(C)C [teriparatide]
Any adverse event ([1]; 28.2 μg single s.c., n = 10): 10 (100) n (%)
Decreased appetite ([1]; 28.2 μg single s.c., n = 10): 1 (10) n (%)
Decreased blood pressure ([1]; 28.2 μg single s.c., n = 10): 1 (10) n (%)
Erythema ([1]; 28.2 μg single s.c., n = 10): 1 (10) n (%)
Muscle spasms ([1]; 28.2 μg single s.c., n = 10): 1 (10) n (%)
Palpitations ([1]; 28.2 μg single s.c., n = 10): 1 (10) n (%)
Positional vertigo ([1]; 28.2 μg single s.c., n = 10): 1 (10) n (%)
Rhinorrhea ([1]; 28.2 μg single s.c., n = 10): 1 (10) n (%)
Somnolence ([1]; 28.2 μg single s.c., n = 10): 1 (10) n (%)
Vomiting ([1]; 28.2 μg single s.c., n = 10): 1 (10) n (%)
Any adverse event ([1]; 56.5 μg single s.c., n = 10): 10 (100) n (%)
Conjunctival hyperemia ([1]; 56.5 μg single s.c., n = 10): 1 (10) n (%)
Decreased appetite ([1]; 56.5 μg single s.c., n = 10): 1 (10) n (%)
Eye pain ([1]; 56.5 μg single s.c., n = 10): 1 (10) n (%)
Headache ([1]; 56.5 μg single s.c., n = 10): 3 (30) n (%)
Hot flashes ([1]; 56.5 μg single s.c., n = 10): 1 (10) n (%)
Nasopharyngitis ([1]; 56.5 μg single s.c., n = 10): 1 (10) n (%)
Nausea ([1]; 56.5 μg single s.c., n = 10): 1 (10) n (%)
Pharynx discomfort ([1]; 56.5 μg single s.c., n = 10): 1 (10) n (%)
Rhinorrhea ([1]; 56.5 μg single s.c., n = 10): 1 (10) n (%)
Somnolence ([1]; 56.5 μg single s.c., n = 10): 5 (50) n (%)
Vomiting ([1]; 56.5 μg single s.c., n = 10): 1 (10) n (%)
severity and outcome of ADRs ([1]; 28.2 and 56.5 μg groups, most ADRs): mild and resolved without intervention
changes in laboratory values before or after administration ([1]; throughout the study duration): no significant changes
Tmax ([2]; female, human, sc): 1 h
AUC(0-inf) ([2]; female, human, sc, 28.2 ug): 0.468 ng·h/mL
AUC(0-inf) ([2]; female, human, sc, 56.5 ug): 0.879 ng·h/mL
AUC(0-t) ([2]; female, human, sc, 56.5 ug): 0.832 ng·h/mL
time after injection at which teriparatide concentration disappeared ([2]; single s.c. injection 28.2 or 56.5 μg): 6 h
Urinary CTX, Max ([3]; 2 to 24 h, 28.2 μg single s.c.): 958.0 µg/mmol
Urinary CTX, Median ([3]; 2 to 24 h, 28.2 μg single s.c.): 402.5 µg/mmol
Urinary CTX, Min ([3]; 2 to 24 h, 28.2 μg single s.c.): 192.0 µg/mmol
Urinary CTX, Max ([3]; 2 to 24 h, 56.5 μg single s.c.): 1190.0 µg/mmol
Urinary CTX, Median ([3]; 2 to 24 h, 56.5 μg single s.c.): 508.5 µg/mmol
Urinary CTX, Min ([3]; 2 to 24 h, 56.5 μg single s.c.): 238.0 µg/mmol
Urinary CTX, Max [3, 4]: 655.0 µg/mmol
Urinary CTX, Median [3, 4]: 351.0 µg/mmol
Urinary CTX, Min [3, 4]: 106.0 µg/mmol
Urinary CTX, Max [3, 5]: 972.0 µg/mmol
Urinary CTX, Median [3, 5]: 351.0 µg/mmol
Urinary CTX, Min [3, 5]: 142.0 µg/mmol
Intact-PTH, Max (intact PTH; 2 to 24 h, 28.2 μg single s.c.): 66.0 pg/mL
Intact-PTH, Median (intact PTH; 2 to 24 h, 28.2 μg single s.c.): 34.5 pg/mL
Intact-PTH, Min (intact PTH; 2 to 24 h, 28.2 μg single s.c.): 17.0 pg/mL
Intact-PTH, Max (intact PTH; 2 to 24 h, 56.5 μg single s.c.): 65.0 pg/mL
Intact-PTH, Median (intact PTH; 2 to 24 h, 56.5 μg single s.c.): 35.0 pg/mL
Intact-PTH, Min (intact PTH; 2 to 24 h, 56.5 μg single s.c.): 18.0 pg/mL
Intact-PTH, Max (intact PTH; [4]): 64.0 pg/mL
Intact-PTH, Median (intact PTH; [4]): 45.5 pg/mL
Intact-PTH, Min (intact PTH; [4]): 25.0 pg/mL
